Assay results from ChEMBL document CHEMBL4811274, “Epo-C12 inhibits peroxiredoxin 1 peroxidase activity” (Bioorg Med Chem, 2021).
Activity calls are given as the source filed them. No cut-off for these calls is given here.

Experiments:
BALL-1 [1] = experiment: Cytotoxicity against human BALL-1 cells assessed as reduction in cell viability incubated for 24 hrs by WST-8 assay; assay type: functional, cell-based; details: BALL-1, 24 h
Summary of the method: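 BALL-1 cells (RPMI 1640, 10% FBS, 37 °C, 5% CO2) seeded at 10,000 cells/well, exposed to a concentration range for 24 h, 0.1% DMSO. WST-8 reagent added, 2 h at 37 °C, absorbance 450 nm. Growth inhibition taken as sample/control absorbance ratio; IC50 reported as mean ± SD.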

[2] = biological target: Peroxiredoxin-1 (Homo sapiens) (UniProt Q06830); experiment: Retention of chaperone activity of oxidized Prx1 (unknown origin) assessed as decrease in heat-induced citrate synthase aggregation at 25 uM incubated for 20 mins by light scattering assay
[3] = biological target: Peroxiredoxin-1 (Homo sapiens) (UniProt Q06830); experiment: Inhibition of recombinant Prx1 (unknown origin) assessed as reduction in peroxidase activity at 50 uM incubated for 30 mins followed by H2O2 addition and measured after 20 mins by PEROXsay assay kit method relative to control; values are per cent of control; details: time 50.0 min
BALL-1 [4] = experiment: Induction of apoptosis in human BALL-1 cells at 5 uM pretreated with GSH for 1.5 hrs followed by compound addition and measured after 24 hrs by annexin-V-FITC and PI staining based flow cytometry analysis; assay type: functional, cell-based
Summary of the method: (§1)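 BALL-1 cells (2×10⁵) pretreated 1.5 h at 37 °C with DMSO, 250 μM DTT, 1.5 mM GSH or 250 μM NAC, then ±5 μM compound for 24 h. Stained with annexin V-FITC (HEPES–NaOH/NaCl/CaCl2 buffer pH 7.4, 10 min), then 2 μg/mL PI; flow cytometry. Late apoptotic (annexin V+/PI+) percentage; octuplicate, mean ± SD, Tukey HSD.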

BALL-1 [5] = experiment: Induction of ROS production in human BALL-1 cells incubated for 30 mins by DCFH-DA staining based flow cytometry analysis; assay type: functional, cell-based; details: dose 1-10 µM
Summary of the method: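 Cells (2×10⁵) loaded with 10 μM DCFH-DA for 10 min, then exposed to 1, 5 or 10 μM compound, DMSO vehicle, or 50 μM H2O2 for 30 min. Pellets resuspended in PBS; DCF fluorescence by flow cytometry (ex 488/em 530 nm). Fluorescence normalized to control; mean of two independent measurements, error as range.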

BALL-1 [6] = experiment: Induction of apoptosis in human BALL-1 cells at 5 uM pretreated with DTT for 1.5 hrs followed by compound addition and measured after 24 hrs by annexin-V-FITC and PI staining based flow cytometry analysis; assay type: functional, cell-based; summary of the method: as §1
BALL-1 [7] = experiment: Induction of apoptosis in human BALL-1 cells at 5 uM pretreated with NAC for 1.5 hrs followed by compound addition and measured after 24 hrs by annexin-V-FITC and PI staining based flow cytometry analysis; assay type: functional, cell-based; summary of the method: as §1
[8] = biological target: Peroxiredoxin-1 (Homo sapiens) (UniProt Q06830); experiment: Binding affinity to recombinant wild type Prx1 (unknown origin) expressed in human HEK293T cells at 1 uM incubated for 20 hrs by Western blot analysis

Sequence of Peroxiredoxin-1 (Homo sapiens) (Q06830 whole entry, looked up): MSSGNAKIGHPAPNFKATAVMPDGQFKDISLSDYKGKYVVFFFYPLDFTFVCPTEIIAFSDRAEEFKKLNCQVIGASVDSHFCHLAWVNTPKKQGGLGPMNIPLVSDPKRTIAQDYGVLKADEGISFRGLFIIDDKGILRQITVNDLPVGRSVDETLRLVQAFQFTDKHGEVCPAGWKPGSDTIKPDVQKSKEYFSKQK

Activity [2]	residual activity [3] [%]	Activity [8]	SMILES	IC50 (BALL-1 [1]) [µM]	Activity (BALL-1 [4])	Activity (BALL-1 [5])	Activity (BALL-1 [6])	Activity (BALL-1 [7])
Active	33	–	[O-][n+]1c(CBr)c(CBr)[n+]([O-])c2ccccc21	1.05	–	–	–	–
Active	56	–	CCCCCCCCCCCC(=O)[C@]12O[C@H]1C(C)(O)NC2=O (stereo partly specified)	4.41	inactive	Dose-Dependent Effect	inactive	inactive
–	–	Active	CC1(O)NC(=O)[C@@]2(C(=O)CCCCCCCCCCCNC(=O)CCCC[C@@H]3SC[C@@H]4NC(=O)N[C@@H]43)O[C@@H]12 (stereo partly specified)	–	–	–	–	–
